ABHD5-PLIN5 inh – ABHD5-PLIN5 protein interaction inhibition; Q00G26+Q8WTS1; Split G. princeps luciferase complementation, luminescence, 4 h; inhibition, % at 4 µM; 0.78% of 360,000 active; AID 602281;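 active means inhibition above the mean inhibition across every tested compound plus 3 SD, cut at about 22% in these data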;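 further: 0% = DMSO only wells and the 100% control is not disclosed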
Rad51 HR inh – Rad51 (human) homologous recombination inhibition; inhibition, % at 10 µM; 0.085% of 200,000 active; hRad51 DNA strand exchange, fluorescence dequenching; AID 1385; Q06609;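 active means inhibition above 40% at the single screening dose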;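 further: 0% = DMSO control wells and 100% = blanks with heterologous ssDNA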
Target sequence (Q06609 whole entry, looked up): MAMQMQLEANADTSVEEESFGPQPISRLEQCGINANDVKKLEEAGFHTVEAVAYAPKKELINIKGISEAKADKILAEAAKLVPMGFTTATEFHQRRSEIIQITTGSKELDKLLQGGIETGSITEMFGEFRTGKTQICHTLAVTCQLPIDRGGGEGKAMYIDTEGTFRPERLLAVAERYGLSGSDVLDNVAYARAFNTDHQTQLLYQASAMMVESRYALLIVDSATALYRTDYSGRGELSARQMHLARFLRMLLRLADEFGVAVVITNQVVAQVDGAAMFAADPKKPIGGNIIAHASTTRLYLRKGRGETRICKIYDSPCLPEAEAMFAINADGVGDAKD
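Material: human Rad51–ssDNA filaments; Probe or stimulus: labelled 47-mer dsDNA for strand exchange; Doses: single 10 µM dose; Incubation: 37 °C 15-min filament assembly, 30-min compound preincubation, 15-min exchange; Technique: FRET fluorescence dequenching, excitation 485 nm, emission 520 nm; Measure: Fluorescence-based percent inhibition, control- and blank-normalised; Benchmarks: plate control and blank wells.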
HIF act – HIF pathway transcriptional activation; U2OS HRE-luciferase reporter, luminescence; normalized: DMSO 0%, desferrioxamine 100%; activation, % at 7.5 µM (by protocol); 0.32% of 300,000 active; AID 1910;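 active means mean activation of at least 10% of the iron chelator positive control signal, with at least half of replicates also reaching 10%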
FXN GAA850 act – increases GAA850 frataxin promoter reporter activity | HEK293 lucGAA850 FXN promoter luciferase reporter, 24 h; percent of 10 µM SAHA response | activation, % at 6 µM | 0.56% of 360,000 active;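 active means activation above the average of all compounds screened plus 3 SD, cutoff fixed separately per campaign, cut at about 7.5% in these data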;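 further: 0% = DMSO wells and 100% = 10 µM SAHA wells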
Hsp70 activator – Hsp70 transcriptional activation, primary screen | HeLa Hsp70 promoter luciferase reporter, luminescence; scaled: vehicle 0, proteasome-inhibitor control 100% | activation, % at 10 µM | 0.04% of 200,000 active;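 active means activation above the mean across all tested compounds plus 3 SD, cutoff set per campaign, cut at about 5.5% in these data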;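 further: 100% = MG132 at 30 µM as the positive control and 0% = DMSO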
TAG inh – inhibitors of triacylglycerol accumulation | H9c2 cells, Nile Red lipid (TAG) fluorescence; cells loaded with 200 µM oleic acid | inhibition, % at 12.5 µM | 0.66% of 230,000 active | AID 651582;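 active means pattern-corrected inhibition of lipid staining of at least 50% with the nuclear-stain viability signal not falling by more than 50%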;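 further: 0% = DMSO wells and 100% = triacsin C control wells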
H9c2 TAG conf – triacylglycerol accumulation inhibition, confirmation; shares compounds with TAG inh; H9c2 lipid accumulation, Nile Red fluorescence; cells loaded with 200 µM oleic acid; inhibition, % at 12.5 µM; 71% of 990 active; AID 651629;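 active means mean inhibition across replicates of 40% or more; inactive means mean inhibition below 40%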;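 further: plate controls were DMSO only wells for no effect and Triacsin C treated wells for full effect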
The depositor's hits bear a star; . = no result given. Rows were chosen to be rich in hits. Some 1.9% of all compounds tested hit in one or more screens of this group.

SMILES	ABHD5-PLIN5 inh	Rad51 HR inh	HIF act	FXN GAA850 act	Hsp70 activator	TAG inh	H9c2 TAG conf
NC(=O)c1nsc(C(=O)N(c2ccc(F)cc2)C(C(=O)NC2CCCC2)c2ccncc2)c1N (stereo unspecified)	0	.	0	1	.	.	.
CNC(=S)N/N=C(\C)c1ccc(C)c(C)c1	12	12	0	7	0	.	.
CCCCCc1cc(=O)oc2c(C(CCN3CCCC3)c3cc(OC)c(OC)c(OC)c3)c(OC)cc(OC)c12 (stereo unspecified)	18	-10	0	-3	.	94*	77*
CC(C)(C)N1C(=O)[C@H]2[C@@H](c3ccc(Br)cc3)N3C(=O)N(c4ccc(Br)cc4)C(=O)[C@@]3(Cc3ccccc3)[C@H]2C1=O	0	.	0	-6	.	60*	54*
CSCCC(NC(=O)c1ccccc1Br)C(=O)NNC(=O)c1cc(C)oc1C (stereo unspecified)	-6	.	.	0	.	3	.
O=C(NCC(=O)N1CCCCCC1)c1ccc(Cl)cc1	5	.	2	3	.	.	.
Cc1ccc(C(=O)OCC(=O)N(CC(C)C)c2c(N)n(Cc3ccccc3)c(=O)[nH]c2=O)cc1[N+](=O)[O-]	2	.	1	1	.	4	.
O=[N+]([O-])c1ccc(-c2cn3nc(-c4ccccc4)c(-c4ccccc4)nc3n2)cc1	5	.	0	2	.	87*	9
CCOc1ccc(Cc2nnc(SCC(=O)Nc3ccccc3)n(N)c2=O)cc1	-12	.	0	0	.	50*	68*
COc1ccccc1CNC(=O)Nc1nc(C(N)CCc2ccccc2)cs1 (stereo unspecified)	-2	.	.	-3	.	57*	35
COc1cccc(/C=N/NC(=O)CNC(=O)COc2ccccc2)c1O	3	.	3	-4	.	51*	1
Cc1ccc(Nc2nc(N3CCOCC3)nc(N3CCOCC3)n2)cc1	4	-6	.	0	0	.	.
COc1cc(C(C)=O)ccc1OCC(=O)N1CCCC1c1ccc2c(c1)OCCCO2 (stereo unspecified)	-1	.	.	1	.	2	.
CCCCCc1cc(=O)oc2c(C(CCN(CC)CC)c3ccc(OC)cc3)c(OC)cc(OC)c12 (stereo unspecified)	12	9	-7	-3	.	73*	68*
O=C(Nc1ccc(Cl)cc1Cl)c1ccc(Br)o1	5	.	3	5	.	0	.
COc1ccccc1NC(=O)c1cccc(S(=O)(=O)N2CCN(c3ccccc3)CC2)c1	-12	.	.	0	.	-18	.
CC(=O)c1cccc(Nc2ccc(Br)cc2)c1	-21	.	.	.	.	.	.
COC(=O)C[C@@H]1CC[C@H](NS(=O)(=O)c2cccc(F)c2)[C@@H](CO)O1	-4	.	.	.	.	.	.
Cc1cccc(NC(=O)c2cccc(S(=O)(=O)N3CCc4ccccc4C3)c2)n1	-3	.	2	2	.	-6	.
CNS(=O)(=O)c1cccc(C(=O)OCC(=O)c2ccc3[nH]c(=O)[nH]c3c2)c1	-6	.	.	3	.	0	.
Cc1cc(C)nc(Sc2ncnc(N)c2[N+](=O)[O-])n1	2	-6	11*	-5	0	61*	37
COc1ccccc1N1CCN(c2ncnc3n[nH]c(Br)c23)CC1	-3	.	.	.	.	.	.
CCC(C)(C)NC(=O)C(c1cccn1C)N(Cc1ccc(OC)cc1)C(=O)Cn1nnc2ccccc21 (stereo unspecified)	3	-3	-30	2	0	67*	50*
CC(C)N(Cc1nccn1C)C(=O)c1cc(COc2ccc(F)cc2Cl)on1	-7	.	0	0	.	8	.
COCCNC(=O)C1(C)CCCN(C(=O)c2cc(F)ccc2C)C1 (stereo unspecified)	1	.	.	0	.	0	.
SMILES	ABHD5-PLIN5 inh	Rad51 HR inh	HIF act	FXN GAA850 act	Hsp70 activator	TAG inh	H9c2 TAG conf
COc1ccc(C2c3cc4c(cc3OC(N3CCOCC3)C2C)OCO4)c(OC)c1 (stereo unspecified)	0	.	.	-6	.	55*	75*
Cc1cccc(NC(=O)CSc2cccc3cccnc23)c1	3	.	1	3	.	59*	-14
COc1cccc(Cn2c3ccc(NC(=O)CCc4ccc(F)cc4)cc3c(=O)n2C)c1	-4	.	.	-2	.	52*	69*
COc1ccc(-c2sc3ccc(N4CCOCC4)cc3c2C#CCCO)cc1	13	.	.	3	.	51*	55*
O=C(c1ccc(F)cc1)C1CCN(C(=O)NC2CCCCC2)CC1	-1	3	-1	1	0	50*	29
COc1ccc(-c2csc(NC(=O)CC(C)C)n2)cc1	-1	7	3	2	0	65*	32
COc1ccc(NC(=O)Cn2nnc(-c3ccccc3NC(=O)C3CC3)n2)cc1	3	-1	0	-3	0	.	.
COc1ccc(NC(=O)C2(C)Cc3c(-c4cccc(C(N)=O)c4)ccnc3O2)cc1 (stereo unspecified)	2	.	.	-3	.	61*	53*
Cc1cccc(Oc2nc(-c3ccccn3)nc3ccccc23)c1	-9	15	3	-2	.	66*	46*
COC(=O)Nc1nc2ccc(SC(C)C)cc2[nH]1	-4	.	.	2	.	52*	61*
CC(=O)Nc1ccc(Oc2nc(-c3ccccn3)nc3ccccc23)cc1	5	13	3	3	.	64*	3
c1ccc(-c2ccc(C3=Nn4c(nnc4-c4cc(-c5ccccc5)n[nH]4)SC3)cc2)cc1	-3	-8	1	4	0	.	.
O=C(COc1cccc2ccccc12)Nc1cc(Cl)ccc1C(=O)O	-7	.	-1	1	.	10	.
CN1CCN(S(=O)(=O)c2cccc(C(=O)NC3CCCC3)c2)CC1	5	.	0	3	.	7	.
Cc1onc(-c2ccccc2Cl)c1C(=O)N1CCN(C=O)CC1	5	.	0	-1	.	10	.
O=C(N/N=C/c1c(O)ccc2ccccc12)c1ccc[n+](CCO)c1	9	-15	0	2	0	.	.
COc1ccc(C)cc1/C=C/C(=O)N1CCN(S(=O)(=O)c2cccs2)CC1	-4	.	.	0	.	2	.
O=C(c1cnn2c1NC(c1ccc(Br)cc1)CC2C(F)(F)F)N1CCN(C23CC4CC(CC(C4)C2)C3)CC1 (stereo unspecified)	3	8	-1	1	0	54*	55*
Cc1ccc2cc3cc(C(=O)NCCCN4CCCCCC4)oc3nc2c1	3	.	4	1	0	51*	29

Screens deposited in PubChem by several laboratories.
